The values that follow come from ChEMBL document CHEMBL1149147, “NR2B-selective N-methyl-D-aspartate antagonists: synthesis and evaluation of 5-substituted benzimidazoles” (J Med Chem, 2004).

In series [1] the target is T1, Adrenergic receptor alpha-1 (Rattus norvegicus, UniProt P15823+P23944+P43140).
T1 sequence (P15823 whole entry): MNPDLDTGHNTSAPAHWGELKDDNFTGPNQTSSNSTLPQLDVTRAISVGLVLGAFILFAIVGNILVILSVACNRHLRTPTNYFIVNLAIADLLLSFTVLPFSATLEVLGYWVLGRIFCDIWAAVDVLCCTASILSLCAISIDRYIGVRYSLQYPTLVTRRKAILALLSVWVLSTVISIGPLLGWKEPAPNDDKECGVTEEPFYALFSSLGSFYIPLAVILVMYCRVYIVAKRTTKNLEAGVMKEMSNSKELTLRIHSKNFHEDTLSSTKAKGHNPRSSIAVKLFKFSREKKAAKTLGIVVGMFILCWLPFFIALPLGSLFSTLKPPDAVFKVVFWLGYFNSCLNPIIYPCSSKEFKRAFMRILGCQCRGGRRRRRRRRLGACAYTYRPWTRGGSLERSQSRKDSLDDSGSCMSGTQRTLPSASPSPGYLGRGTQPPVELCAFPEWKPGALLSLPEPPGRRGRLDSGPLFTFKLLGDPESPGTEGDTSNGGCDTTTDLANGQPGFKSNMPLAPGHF
T1 sequence (P23944 whole entry): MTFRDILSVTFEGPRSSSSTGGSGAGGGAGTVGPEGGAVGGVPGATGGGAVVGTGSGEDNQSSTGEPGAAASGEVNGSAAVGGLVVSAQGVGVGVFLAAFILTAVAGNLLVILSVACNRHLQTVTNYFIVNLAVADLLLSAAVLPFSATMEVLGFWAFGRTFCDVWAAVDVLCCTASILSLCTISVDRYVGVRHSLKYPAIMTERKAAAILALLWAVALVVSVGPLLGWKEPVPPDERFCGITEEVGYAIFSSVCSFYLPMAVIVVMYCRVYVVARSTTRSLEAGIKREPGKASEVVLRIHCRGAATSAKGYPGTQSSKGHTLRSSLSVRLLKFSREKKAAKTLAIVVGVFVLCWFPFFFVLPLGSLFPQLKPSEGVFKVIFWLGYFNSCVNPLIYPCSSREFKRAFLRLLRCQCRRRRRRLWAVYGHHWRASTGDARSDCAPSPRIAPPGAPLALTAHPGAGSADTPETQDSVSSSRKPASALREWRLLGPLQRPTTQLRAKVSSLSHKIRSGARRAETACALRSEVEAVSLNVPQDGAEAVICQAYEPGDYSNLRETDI
T1 sequence (P43140 whole entry): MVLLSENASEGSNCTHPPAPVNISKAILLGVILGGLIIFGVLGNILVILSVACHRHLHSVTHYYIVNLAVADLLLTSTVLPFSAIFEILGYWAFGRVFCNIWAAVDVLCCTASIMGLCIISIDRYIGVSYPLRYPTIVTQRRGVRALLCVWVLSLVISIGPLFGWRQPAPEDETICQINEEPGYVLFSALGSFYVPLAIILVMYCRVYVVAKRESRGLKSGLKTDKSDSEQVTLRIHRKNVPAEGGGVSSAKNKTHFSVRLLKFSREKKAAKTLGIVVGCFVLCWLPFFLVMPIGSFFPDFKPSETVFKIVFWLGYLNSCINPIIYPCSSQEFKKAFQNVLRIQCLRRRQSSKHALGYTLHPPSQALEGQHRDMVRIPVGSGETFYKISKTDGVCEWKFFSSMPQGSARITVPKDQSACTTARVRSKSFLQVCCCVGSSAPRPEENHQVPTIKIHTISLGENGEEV
Kind of series: In vitro inhibitory activity against alpha-1 adrenergic receptor binding to rat brain membranes. More on the design: species or system Membrane. A digest of the protocol:
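Competition binding to α1-adrenergic receptors on membranes prepared from rat brain, using the prazosin binding assay. IC50 is the geometric mean of at least 4 determinations.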

In series [2] the target is Voltage-gated inwardly rectifying potassium channel KCNH2 (Homo sapiens, UniProt Q12809). Kind of series: In vitro inhibition of MK-499 binding to hERG in HEK293 cells. The series is classed as cell-based. To be noted: read-out: IP. On the technique in general: Block of hERG is tested as a sign of cardiac risk.
Chain of Voltage-gated inwardly rectifying potassium channel KCNH2 (Q12809 whole entry): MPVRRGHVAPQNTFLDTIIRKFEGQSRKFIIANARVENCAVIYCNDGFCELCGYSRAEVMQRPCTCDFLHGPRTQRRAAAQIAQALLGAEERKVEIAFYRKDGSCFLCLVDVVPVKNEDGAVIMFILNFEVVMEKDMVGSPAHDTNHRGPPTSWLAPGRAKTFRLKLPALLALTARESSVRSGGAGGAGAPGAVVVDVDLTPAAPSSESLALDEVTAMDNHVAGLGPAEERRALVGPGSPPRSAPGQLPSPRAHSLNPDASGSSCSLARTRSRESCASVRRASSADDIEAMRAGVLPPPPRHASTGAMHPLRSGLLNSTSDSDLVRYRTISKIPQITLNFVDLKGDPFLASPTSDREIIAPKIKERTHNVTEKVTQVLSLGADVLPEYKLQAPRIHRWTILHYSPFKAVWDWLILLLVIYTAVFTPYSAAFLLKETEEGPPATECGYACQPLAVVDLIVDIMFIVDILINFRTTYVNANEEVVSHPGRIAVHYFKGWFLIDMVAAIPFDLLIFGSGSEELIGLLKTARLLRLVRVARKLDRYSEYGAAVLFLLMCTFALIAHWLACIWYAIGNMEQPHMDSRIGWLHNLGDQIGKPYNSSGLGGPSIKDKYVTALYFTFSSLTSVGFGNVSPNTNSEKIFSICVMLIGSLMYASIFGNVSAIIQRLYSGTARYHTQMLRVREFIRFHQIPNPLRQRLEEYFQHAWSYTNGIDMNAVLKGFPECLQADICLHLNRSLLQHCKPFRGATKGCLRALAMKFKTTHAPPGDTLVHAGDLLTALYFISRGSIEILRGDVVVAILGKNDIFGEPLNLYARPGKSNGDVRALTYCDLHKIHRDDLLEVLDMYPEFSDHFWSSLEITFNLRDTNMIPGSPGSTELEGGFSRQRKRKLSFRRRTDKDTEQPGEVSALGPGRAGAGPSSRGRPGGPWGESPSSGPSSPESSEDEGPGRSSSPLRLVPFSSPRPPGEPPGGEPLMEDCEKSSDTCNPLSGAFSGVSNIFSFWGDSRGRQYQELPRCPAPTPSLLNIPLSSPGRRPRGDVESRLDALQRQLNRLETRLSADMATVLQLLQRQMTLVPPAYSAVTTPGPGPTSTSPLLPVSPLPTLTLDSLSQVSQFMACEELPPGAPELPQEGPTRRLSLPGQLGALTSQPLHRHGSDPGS
Series [3] deals with T2, Glutamate NMDA receptor; GRIN1/GRIN2B (Homo sapiens, UniProt Q05586+Q13224). Kind of series: In vitro inhibition of Glu/Gly stimulated [Ca2+] influx in LtK-cells expressing the hNR1a/NR2B receptor. It is filed as functional. The method, boiled down:
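Fluorescence readout of Ca2+ flux stimulated by glutamate/glycine in Ltk- cells stably expressing human NR1a/NR2B, measured as inhibition. IC50 is the geometric mean of at least n = 4, with 2×SEGM given.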

The target in series [4] is T2, Glutamate NMDA receptor; GRIN1/GRIN2B. In words: Compound was evaluated for in vitro inhibition of [3H][(E)-N-(2-methoxybenzyl)cinnamamidine binding to human NR1a/NR2B receptors expressed in LtK-cells. The series is classed as cell-based.
Series [5] is described as follows: Oral bioavailability in rat. It is filed as ADME, organism-based. To be noted: in vivo. A digest of the protocol:
(§1)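 Conscious male Sprague-Dawley rats (n = 3–4) given single doses: 2 mg/kg iv in 100% DMSO, or 10 mg/kg po by gavage in 1% methylcellulose. Plasma was sampled at multiple times up to 24 h. Interanimal variability was below 20%.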

Series [6] in a line: Oral bioavailability in dog (mongrel). The series is classed as ADME, organism-based, Canis lupus familiaris. To be noted: in vivo. A digest of the protocol:
(§2)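 Single doses in dogs (n = 2): 1 mg/kg iv in 100% DMSO, or 3 mg/kg po gavaged in 1% methylcellulose suspension. Plasma was sampled at multiple time points up to 24 h. Interanimal variability was below 20%.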

Series [7] is described as follows: Plasma clearance (in vivo) in mongrel dogs was determined. It is filed as ADME, organism-based, Canis lupus familiaris. To be noted: dog. The method, boiled down:
as §2

The nature of series [8]: Plasma clearance (in vivo) in rats was determined. The series is classed as ADME, organism-based. To be noted: rat. A digest of the protocol: as §1
A short description of series [9]: Half-life in mongrel dogs was determined. To be noted: dog, in vivo. The series is classed as ADME, organism-based, Canis lupus familiaris. The method, boiled down:
as §2

Series [10] concerns Rattus norvegicus. Kind of series: Compound was evaluated in vivo for carrageenan induced mechanical hyperalgesia in rats, intravenously. It is filed as functional. A digest of the protocol:
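Male Sprague-Dawley rats (100–120 g) received 4.5 mg carrageenan in 0.15 mL saline intraplantar, or saline. Agent was given iv in 50% PEG-200/D5W (n = 6/dose) 15 min before the paw pressure read at 3 h. Threshold was taken as vocalization on an algometer.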

Series [11] in a line: Half-life in rats was determined. It is filed as ADME, organism-based. To be noted: rat, in vivo. A digest of the protocol:
as §1

Series [12] deals with Rattus norvegicus. Kind of series: Compound was evaluated in vivo for carrageenan induced mechanical hyperalgesia in rats, perorally. The series is classed as functional. A digest of the protocol: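 Male Sprague-Dawley rats (100–120 g) received 4.5 mg carrageenan intraplantar, with a 3 h post-injection paw pressure (vocalization) threshold. Agent was gavaged in 1% methylcellulose suspension (n = 8/dose) 1 h before the reading. Response is expressed as % of carrageenan hyperalgesia; the highest oral dose was 30 mg/kg, one determination.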

T2 sequence (Q13224 whole entry, other chains not shown): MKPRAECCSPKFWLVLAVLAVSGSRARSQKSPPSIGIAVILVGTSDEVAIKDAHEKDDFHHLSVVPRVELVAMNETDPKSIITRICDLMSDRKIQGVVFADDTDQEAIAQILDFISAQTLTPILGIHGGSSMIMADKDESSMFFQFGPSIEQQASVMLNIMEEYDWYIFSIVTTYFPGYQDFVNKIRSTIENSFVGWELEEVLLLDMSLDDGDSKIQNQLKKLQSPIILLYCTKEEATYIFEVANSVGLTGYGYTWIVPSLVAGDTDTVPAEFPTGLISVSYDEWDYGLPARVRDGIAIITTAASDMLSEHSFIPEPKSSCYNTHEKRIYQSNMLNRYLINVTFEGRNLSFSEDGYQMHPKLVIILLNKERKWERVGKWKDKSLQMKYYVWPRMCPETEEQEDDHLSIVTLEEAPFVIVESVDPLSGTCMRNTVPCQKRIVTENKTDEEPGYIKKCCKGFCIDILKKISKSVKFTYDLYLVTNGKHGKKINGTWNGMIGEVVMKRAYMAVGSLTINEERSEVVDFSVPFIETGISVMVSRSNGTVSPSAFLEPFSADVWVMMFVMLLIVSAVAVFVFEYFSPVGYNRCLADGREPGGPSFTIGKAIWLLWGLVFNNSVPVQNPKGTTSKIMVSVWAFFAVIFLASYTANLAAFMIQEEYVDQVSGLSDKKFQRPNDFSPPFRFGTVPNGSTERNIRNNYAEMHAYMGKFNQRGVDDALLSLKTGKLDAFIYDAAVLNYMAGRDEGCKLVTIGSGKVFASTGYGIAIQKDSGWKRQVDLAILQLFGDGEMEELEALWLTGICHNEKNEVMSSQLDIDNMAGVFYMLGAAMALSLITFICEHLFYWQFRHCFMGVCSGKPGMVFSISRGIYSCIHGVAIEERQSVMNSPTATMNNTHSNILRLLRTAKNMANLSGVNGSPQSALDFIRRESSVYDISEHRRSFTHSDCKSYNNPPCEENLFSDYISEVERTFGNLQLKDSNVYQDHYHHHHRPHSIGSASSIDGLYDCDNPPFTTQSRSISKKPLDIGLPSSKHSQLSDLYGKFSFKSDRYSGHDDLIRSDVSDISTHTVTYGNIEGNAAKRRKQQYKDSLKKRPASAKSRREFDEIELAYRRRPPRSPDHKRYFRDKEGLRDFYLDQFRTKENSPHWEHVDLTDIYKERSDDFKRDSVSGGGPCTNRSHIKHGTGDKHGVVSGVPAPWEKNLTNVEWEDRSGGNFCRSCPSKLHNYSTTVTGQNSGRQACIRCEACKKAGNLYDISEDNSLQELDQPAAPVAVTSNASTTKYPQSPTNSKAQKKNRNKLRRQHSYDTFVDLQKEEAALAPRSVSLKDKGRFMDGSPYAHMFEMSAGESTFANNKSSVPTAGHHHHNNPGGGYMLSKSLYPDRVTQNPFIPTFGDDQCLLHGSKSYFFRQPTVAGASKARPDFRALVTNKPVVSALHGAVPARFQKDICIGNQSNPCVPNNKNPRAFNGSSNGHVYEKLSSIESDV

With `Nc1ccc2[nH]c(Cc3ccc(Oc4ccccc4)cc3)nc2c1`, the IC50 is 2600 nM in [1], 120 nM in [2] and 78 nM in series [3]. Moreover, the affinity in [4] corresponds to a Ki of 180 nM.
For `Oc1ccc2[nH]c(Cc3ccc(Oc4ccccc4)cc3)nc2c1`, the figures for the IC50 in series [1], in [2] and in [3] were 200 nM, 720 nM and 9.2 nM, respectively. For the same molecule, in [4], the Ki (commonly a measure of affinity in units of concentration, obtained from inhibition or displacement) worked out at 3.2 nM.
With `Oc1ccc2[nH]c(CN3CCC(Cc4ccccc4)CC3)nc2c1`, the bioavailability (usually dose-corrected exposure relative to a reference, in per cent) in [5] turned out to be 20%; in series [6], 90%. For the same molecule, the clearance – broadly, the rate of elimination divided by the concentration – in [7] was 0.6 mL/min/kg; in [8] it was 22.8 mL/min/kg. In addition, the half-life – broadly, how long it takes for the measured level to halve – was 6.7 h in [9] and more than 8 h in series [11]. For the same molecule, the figures for the IC50 in series [1], in series [2] and in series [3] were 670 nM, 2600 nM and 8.2 nM, respectively. In [10], this molecule showed an Activity of 3.3 mg/kg.
For the molecule `CC(=O)Nc1ccc2[nH]c(Cc3ccc(Oc4ccccc4)cc3)nc2c1`, the figures for the IC50 in [1], in [2] and in [3] were 20000 nM, 2600 nM and 42 nM, respectively. In [4], this molecule registered a Ki of 93 nM.
In series [5], `CS(=O)(=O)Nc1ccc2[nH]c(Cc3ccc(Oc4ccccc4)cc3)nc2c1` had a bioavailability of 97%. This molecule had a clearance in [8] of 8.3 mL/min/kg. Moreover, the IC50 in series [1] was determined as 4000 nM; in series [2] it was 120 nM; in series [3], 0.72 nM. Moreover, the Ki in [4] turned out to be 0.68 nM. In addition, the Activity in series [12] is more than 30 mg/kg. For the same molecule, the half-life in [11] came out at 1.97 h.
As for `O=S(=O)(Nc1ccc2[nH]c(Cc3ccc(Oc4ccccc4)cc3)nc2c1)c1ccccc1`, the IC50 in [1] stood at 14000 nM; in series [2] it was 680 nM; in [3] it was 49 nM. In series [4], this molecule registered a Ki of 17 nM.
For the molecule `CCCS(=O)(=O)Nc1ccc2[nH]c(Cc3ccc(Oc4ccccc4)cc3)nc2c1`, the results for the IC50 in [1], in [2] and in series [3] were 4800 nM, 400 nM and 19 nM, respectively. In series [4], the Ki came out at 21 nM.
Consider `CN(c1ccc2[nH]c(Cc3ccc(Oc4ccccc4)cc3)nc2c1)S(C)(=O)=O`, for which the IC50 was determined as 2000 nM in series [1], 640 nM in [2] and 25 nM in [3]. Besides, the Ki in series [4] was 470 nM.
Regarding `CC(C)S(=O)(=O)Nc1ccc2[nH]c(CN3CCC(Cc4ccccc4)CC3)nc2c1`, the IC50 worked out at 570 nM in series [1] and 300 nM in series [3]. In series [4], the Ki was 240 nM.
As for `Oc1ccc2[nH]c(CN3CCC(Cc4cccc(F)c4)CC3)nc2c1`, the figures for the IC50 in series [1], in series [2] and in series [3] were 520 nM, 2100 nM and 44 nM, respectively. In [4], this molecule returned a Ki of 4.2 nM.
With `c1ccc(CC2CCN(Cc3nc4ccccc4[nH]3)CC2)cc1`, the IC50 came to 2800 nM in [1], 1400 nM in series [2] and 710 nM in [3]. In [4], this molecule displayed a Ki of 420 nM.
On to `Oc1ccc2[nH]c(CN3CCC(Cc4ccc(F)cc4)CC3)nc2c1`, for which the IC50 came out at 620 nM in series [1], 500 nM in series [2] and 12 nM in series [3]. This molecule also yielded a Ki in series [4] of 1.1 nM.
With `Oc1ccc2[nH]c(CN3CCC(Cc4ccccc4F)CC3)nc2c1`, the figures for the bioavailability in series [5] and in series [6] were 6.4% and 87%, respectively. In addition, the clearance in [7] stood at 0.6 mL/min/kg; in [8] it was 12.3 mL/min/kg. Besides, the half-life in series [9] turned out to be 6.5 h; in series [11] it was 1 h. Also, the IC50 in series [1] worked out at 730 nM; in series [2] it was 2900 nM; in [3], 9.7 nM. This molecule showed a Ki in series [4] of 0.85 nM. Further, in series [10], the Activity was less than 3 mg/kg.
Turning to `Oc1cccc2[nH]c(Cc3ccc(Oc4ccccc4)cc3)nc12`, the values for the IC50 in series [1], in series [2] and in series [3] were 5500 nM, 860 nM and 150 nM, respectively. Further, the Ki in series [4] came to 140 nM.
Regarding `COc1ccc2[nH]c(Cc3ccc(Oc4ccccc4)cc3)nc2c1`, the IC50 in [1] turned out to be 530 nM; in series [3] it was 9200 nM. Moreover, in [4], the Ki amounted to 8400 nM.
`Cc1ccc(CC2CCN(Cc3nc4cc(O)ccc4[nH]3)CC2)cc1`: the IC50 in [1] amounted to 830 nM; in series [2], 390 nM; in [3], 5.7 nM. This molecule also had a Ki in [4] of 0.4 nM.
`O=[N+]([O-])c1ccc2[nH]c(Cc3ccc(Oc4ccccc4)cc3)nc2c1`: the IC50 stood at 1200 nM in series [1], 770 nM in [2] and 6600 nM in series [3].
As for `Oc1ccc2[nH]c(CN3CCC(Cc4c(F)cccc4F)CC3)nc2c1`, the IC50 turned out to be 2600 nM in series [1], 3000 nM in series [2] and 21 nM in series [3]. The affinity in series [4] corresponds to a Ki of 0.82 nM.
`CC(C)S(=O)(=O)Nc1ccc2[nH]c(Cc3ccc(Oc4ccccc4)cc3)nc2c1`: the values for the IC50 in [1] and in [3] were 3100 nM and 14 nM, respectively. The Ki in [4] is 15 nM.
In the case of `CCS(=O)(=O)Nc1ccc2[nH]c(Cc3ccc(Oc4ccccc4)cc3)nc2c1`, the IC50 was determined as 2800 nM in series [1], 1600 nM in series [2] and 2.1 nM in [3]. Besides, the Ki in [4] turned out to be 3 nM.
The like results for `c1ccc(Oc2ccc(Cc3nc4ccccc4[nH]3)cc2)cc1` were, in that order, 4200 nM, 2000 nM, 200 nM and 260 nM.
The like results for `N#Cc1ccc2[nH]c(Cc3ccc(Oc4ccccc4)cc3)nc2c1` were, in that order, 3400 nM, 1100 nM, 800 nM and 790 nM.
With `CS(=O)(=O)Nc1ccc2nc(CN3CCC(Cc4ccccc4)CC3)[nH]c2c1`, the IC50 in series [1] worked out at 1500 nM; in series [2], 340 nM; in series [3] it was 1.9 nM. In series [4], this molecule had a Ki of 0.99 nM.
